Data as given in ChEMBL document CHEMBL1125539 (J Med Chem, 1992).

Key:
[1] = Growth inhibition of aerobic chinese hamster ovary fibroblast AA8 cell line using an exposure time of 18 hours; assay type: functional, cell-based; details: Cricetulus griseus, CHO-AA8, 18 h
How it was run: (§1)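 Log-phase CHO monolayers in 96-well trays seeded at 200 (AA8; text prints "A48") or 300 (UV4) cells/well in Alpha MEM + 10% FCS, grown 24 h, then exposed aerobically 18 h to five 2-fold serial dilutions in duplicate.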

[2] = Growth inhibition of aerobic chinese hamster ovary fibroblast UV4 cells using an exposure time of 18 hours; assay type: functional, cell-based; details: Cricetulus griseus, UV4, 18 h; how it was run: as §1
[3] = Hypoxic selectivity was measured as product of concentration and exposure time needed to reduce cell survival to 10% of control using UV4 cells at 10e6 /mL in the clonogenic assay; assay type: functional, Cricetulus griseus
How it was run: (§2)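 Magnetically stirred 10-mL suspensions of late-log UV4 cells (10^6/mL), gassed continuously with 5% CO2 in air or N2. Cells and drug in medium pre-equilibrated 60 min under that gas before mixing. Samples removed periodically up to 8 h for clonogenic survival. CT10 = concentration (μM) × time (h) for 10% survival; ratio = CT10(air)/CT10(N2), using concentrations giving similar kill rates.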

[4] = species on record: Cricetulus griseus; assay: Hypersensitivity factor was defined as the ratio of IC50(AA8) to IC50(UV4); assay type: functional
[5] = CT10 ratio defined as ratio of CT10 (air) to that of CT10 (nitrogen)); assay type: functional; how it was run: as §2

SMILES	IC50 [1] [µM]	IC50 [2] [µM]	CT10 [3] [µM·h]	HF [4]	CT10 ratio [5] [air/N2]
NC(=O)c1cc(N(CCO)CCO)c([N+](=O)[O-])cc1[N+](=O)[O-]	6200	5900	>35000	1.1	–
NC(=O)c1cc(N2CC2)c([N+](=O)[O-])cc1[N+](=O)[O-] [TRETAZICAR]	560	11.7	–	50	3.6
O=[N+]([O-])c1ccc(N(CCO)CCO)c([N+](=O)[O-])c1	295	280	–	0.9	–
O=C(c1cc(N(CCCl)CCCl)ccc1[N+](=O)[O-])N1CCOCC1	243	15	450	19	1
O=C(c1cc(N(CCO)CCO)c([N+](=O)[O-])cc1[N+](=O)[O-])N1CCOCC1	2950	2600	–	1.1	–
CN(C)CCNC(=O)c1cc(N(CCO)CCO)c([N+](=O)[O-])cc1[N+](=O)[O-]	4110	3100	–	1.4	–
O=C(c1cc(N(CCO)CCO)ccc1[N+](=O)[O-])N1CCOCC1	11200	9200	–	1	–
CN(C)CCNC(=O)c1cccc(N(CCCl)CCCl)c1	11	0.27	–	44	–
CN(C)CCNC(=O)c1cc(N(CCCl)CCCl)c([N+](=O)[O-])cc1[N+](=O)[O-]	260	68	1080	4.2	70
O=[N+]([O-])c1ccc(N(CCO)CCO)cc1	3200	2950	–	1.1	–
O=C(c1cc([N+](=O)[O-])ccc1N(CCO)CCO)N1CCOCC1	10400	8400	–	1.3	–
CN(C)CCNC(=O)c1cc(N(CCO)CCO)ccc1[N+](=O)[O-]	13200	8000	11300	1.6	0.95
CN(C)CCNC(=O)c1cc([N+](=O)[O-])ccc1N(CCO)CCO	6700	4000	–	1.1	–
NC(=O)c1cc(N(CCCl)CCCl)c([N+](=O)[O-])cc1[N+](=O)[O-]	470	108	2700	6.8	60
O=C(c1cc(N(CCCl)CCCl)c([N+](=O)[O-])cc1[N+](=O)[O-])N1CCOCC1	260	12	156	23	1.3
CN(C)CCNC(=O)c1cc([N+](=O)[O-])ccc1N(CCCl)CCCl	208	5.7	78	40	1.5
O=C(c1cc([N+](=O)[O-])ccc1N(CCCl)CCCl)N1CCOCC1	> 500	68	2325	> 7	1.15
O=C(c1cc(N2CC2)c([N+](=O)[O-])cc1[N+](=O)[O-])N1CCOCC1	690	2.7	50	330	1.7
CN(C)CCNC(=O)c1cc(N(CCCl)CCCl)ccc1[N+](=O)[O-]	1140	72	465	12	2.3
